Source: ChEMBL document CHEMBL1212710, “A small molecule that binds Hedgehog and blocks its signaling in human cells” (Nat Chem Biol, 2009)
The source made the active and inactive calls. The rule behind the calls is not given here.

Experiments:
Sonic hedgehog protein [1] = target: T1, Sonic hedgehog protein (Homo sapiens, UniProt Q15465); test: Binding affinity to N-terminal Shh by surface plasmon resonance assay
Summary of the method: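 SPR (Biacore T100) at 25 °C; ShhN amine-coupled to CM4 chip at 10 µg/mL in 10 mM sodium acetate pH 5.5 (1000–1200 RU), underivatized reference surface. Running/sample buffer 0.01 M HEPES pH 7.4, 0.15 M NaCl, 0.05% P20, 5% DMSO; compounds serially diluted 0.78–25 µM, 2 min injections at 80 µL/min; double referencing plus DMSO solvent correction.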

[2] = target: Sonic hedgehog protein (Mus musculus) (UniProt Q62226); test: Inhibition of N-palmitoylated Shh in mouse Shh Light2 cells after 30 hrs by firefly luciferase reporter gene assay; assay type: functional, cell-based; conditions: Shh Light II
Summary of the method: (§1)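 Shh-LIGHT2 (NIH3T3 with Gli-luciferase) cultured in DMEM/10% calf serum with G-418 and Zeocin, grown to confluence (~5–7 days); compounds added in DMEM with 0.5% calf serum, 30 h at 37 °C; pathway activity read as luminescence with Bright-Glo reagent.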

[3] = Cytotoxicity against mouse Shh Light2 cells assessed as cell viability; assay type: cell-based; conditions: shh light ii
Summary of the method: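 Shh-LIGHT2 (NIH3T3 with Gli-luciferase) grown in DMEM/10% calf serum with G-418 and Zeocin, plated and grown to confluence (~5–7 days); treated in DMEM with 0.5% calf serum for 30 h at 37 °C; viability read by CellTiter-Glo luminescence after 10 min at room temperature.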

[4] = target: Sonic hedgehog protein (Mus musculus) (UniProt Q62226); test: Inhibition of N-palmitoylated Shh in mouse Shh Light2 cells at 6.25 uM after 30 hrs by firefly luciferase reporter gene assay; assay type: functional, cell-based; conditions: Shh Light II
Summary of the method: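 Shh-LIGHT2 (NIH3T3 carrying Gli-luciferase reporter) grown to confluence over about 5-7 days in DMEM, 10% calf serum, G-418 and Zeocin at 37 °C. Treated in DMEM with 0.5% calf serum for 30 h. Readout by luminescence with Bright-Glo. Parallel identically treated wells read with CellTiter-Glo after 10 min at room temperature.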

[5] = target: Sonic hedgehog protein (Mus musculus) (UniProt Q62226); test: Inhibition of Shh in MEF deficient in ptch1 gene assessed as beta-galactosidase activity at 6.6 uM after 30 hrs by luminometry
[6] = target: Sonic hedgehog protein (Mus musculus) (UniProt Q62226); test: Inhibition of N-palmitoylated Shh in mouse Shh Light2 cells at > 30 uM after 30 hrs by firefly luciferase reporter gene assay; assay type: functional, cell-based; conditions: Shh Light II; summary of the method: as §1
[7] = target: Sonic hedgehog protein (Mus musculus) (UniProt Q62226); test: Inhibition of N-palmitoylated Shh in mouse Shh Light2 cells at 6.3 to 50 uM after 30 hrs by firefly luciferase reporter assay in presence of 3.6 uM Smo agonist purmorphamine; assay type: functional, cell-based; conditions: Shh Light II; summary of the method: as §1
[8] = target: Sonic hedgehog protein (Mus musculus) (UniProt Q62226); test: Inhibition of N-palmitoylated Shh in mouse Shh Light2 cells at 6.3 to 50 uM after 30 hrs by firefly luciferase reporter assay in presence of 100 nM Smo agonist SAG; assay type: functional, cell-based; conditions: Shh Light II; summary of the method: as §1
[9] = target: Sonic hedgehog protein (Mus musculus) (UniProt Q62226); test: Inhibition of N-terminal Shh-induced differentiation in mouse C3H10T1/2 cells assessed as inhibition of alkaline phosphatase induction; assay type: cell-based; conditions: C3H 10T1/2
[10] = target: Sonic hedgehog protein (Mus musculus) (UniProt Q62226); test: Inhibition of N-terminal Shh-induced differentiation in mouse C3H10T1/2 cells assessed as inhibition of alkaline phosphatase induction in presence of 3.6 uM purmorphamine; assay type: cell-based; conditions: C3H 10T1/2
Sonic hedgehog protein [11] = target: T1, Sonic hedgehog protein; test: Inhibition of N-terminal N-palmitoylated Shh-mediated Gli2 transcription in human keratinocytes at 100 uM after 30 hrs by real-time quantitative PCR analysis; assay type: cell-based
Sonic hedgehog protein [12] = target: T1, Sonic hedgehog protein; test: Inhibition of N-terminal N-palmitoylated Shh-mediated Gli1 transcription in human keratinocytes after 30 hrs by real-time quantitative PCR analysis; assay type: cell-based
Sonic hedgehog protein [13] = target: T1, Sonic hedgehog protein; test: Inhibition of N-terminal N-palmitoylated Shh-mediated Gli1 transcription in human keratinocytes after 30 hrs by real-time quantitative PCR analysis in presence of 3.6 uM Smo agonist purmorphamine; assay type: functional, cell-based
Sonic hedgehog protein [14] = target: T1, Sonic hedgehog protein; test: Inhibition of N-terminal N-palmitoylated Shh-mediated Gli1 transcription in human keratinocytes after 30 hrs by real-time quantitative PCR analysis in presence of 100 nM Smo agonist SAG; assay type: functional, cell-based
Sonic hedgehog protein [15] = target: T1, Sonic hedgehog protein; test: Inhibition of N-terminal N-palmitoylated Shh-mediated Gli2 transcription in human keratinocytes after 30 hrs by real-time quantitative PCR analysis in presence of 3.6 uM Smo agonist purmorphamine; assay type: functional, cell-based
Sonic hedgehog protein [16] = target: T1, Sonic hedgehog protein; test: Inhibition of N-terminal N-palmitoylated Shh-mediated Gli2 transcription in human keratinocytes after 30 hrs by real-time quantitative PCR analysis in presence of 100 nM Smo agonist SAG; assay type: functional, cell-based
Sonic hedgehog protein [17] = target: T1, Sonic hedgehog protein; test: Inhibition of Shh-mediated Gli1 mRNA transcription in human synthetic skin by real-time quantitative PCR analysis
Sonic hedgehog protein [18] = target: T1, Sonic hedgehog protein; test: Inhibition of Shh-mediated Gli2 mRNA transcription in human synthetic skin by real-time quantitative PCR analysis
[19] = target: Sonic hedgehog protein (Mus musculus) (UniProt Q62226); test: Inhibition of Shh in MEF deficient in ptch1 gene assessed as beta-galactosidase activity at 1.56 to 25 uM after 30 mins by luminometry; conditions: in the assay text read “30 hrs” for “30 mins”
Summary of the method: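 Ptc1−/− mouse embryonic fibroblasts carrying β-galactosidase construct, grown in DMEM/10% FBS to confluence (3–4 days, 37 °C); compounds in DMEM/0.5% FBS for 30 h; Beta-Glo reagent added with 30 min gentle agitation at room temperature, then luminescence read.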

[20] = target: Smoothened homolog (Mus musculus) (UniProt P56726); test: Displacement of BODIPY-cyclopamine from Smo expressed in HEK293T cells after 30 mins; conditions: HEK-293T
Sequence of Smoothened homolog (Mus musculus) (P56726 whole entry, looked up): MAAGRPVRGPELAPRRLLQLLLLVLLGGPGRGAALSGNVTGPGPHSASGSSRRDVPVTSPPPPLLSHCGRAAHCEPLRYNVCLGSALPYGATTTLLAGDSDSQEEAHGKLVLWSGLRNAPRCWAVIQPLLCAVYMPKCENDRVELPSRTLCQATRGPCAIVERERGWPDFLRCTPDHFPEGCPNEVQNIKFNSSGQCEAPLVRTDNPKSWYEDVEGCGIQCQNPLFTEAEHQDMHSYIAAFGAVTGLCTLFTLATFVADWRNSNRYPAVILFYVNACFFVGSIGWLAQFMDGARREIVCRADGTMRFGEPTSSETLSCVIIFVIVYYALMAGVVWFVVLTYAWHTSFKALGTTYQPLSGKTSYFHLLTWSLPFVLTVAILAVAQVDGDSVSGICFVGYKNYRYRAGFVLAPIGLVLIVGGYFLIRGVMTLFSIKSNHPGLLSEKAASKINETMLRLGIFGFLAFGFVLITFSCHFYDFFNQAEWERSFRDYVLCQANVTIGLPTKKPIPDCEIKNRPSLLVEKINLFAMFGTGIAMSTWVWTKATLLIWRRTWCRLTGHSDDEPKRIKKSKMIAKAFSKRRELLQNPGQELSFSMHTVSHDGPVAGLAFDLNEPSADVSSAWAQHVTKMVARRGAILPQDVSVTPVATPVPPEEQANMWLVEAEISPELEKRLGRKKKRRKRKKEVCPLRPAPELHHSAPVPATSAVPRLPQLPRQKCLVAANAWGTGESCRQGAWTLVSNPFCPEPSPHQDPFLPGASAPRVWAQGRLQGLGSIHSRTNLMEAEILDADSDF

T1 sequence (Q15465 24-197 limits assumed): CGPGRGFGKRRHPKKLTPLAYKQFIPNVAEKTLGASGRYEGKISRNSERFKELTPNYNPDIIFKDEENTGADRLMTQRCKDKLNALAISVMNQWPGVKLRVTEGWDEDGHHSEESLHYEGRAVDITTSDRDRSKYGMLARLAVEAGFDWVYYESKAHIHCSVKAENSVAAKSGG

With `C[C@H]1COC(=O)[C@@H](N)CC/C=C/C[C@@H](CC(=O)N(CCO)Cc2ccccc2)C(=O)N1` the Activity (Sonic hedgehog protein [1]) was “Dose-dependent effect”, the inhibition [2] was “Active” and the Activity [3] was “Non-toxic”.

With `CC1=C2C[C@H]3[C@@H](CC=C4C[C@@H](O)CC[C@@]43C)[C@@H]2CC[C@]12O[C@@H]1C[C@H](C)CN[C@H]1[C@H]2C` the inhibition [4] was “Active” and the inhibition [5] was “Active”.

With `O=C(C[C@@H]1C/C=C/CCC(=O)O[C@H](c2ccccc2)CNC1=O)NCc1ccc(Cl)cc1` [ROBOTNIKININ] the Kd (Sonic hedgehog protein [1]) was 3.1 µM, the inhibition [2] was “Dose-dependent effect” and the Activity [3] was “Non-toxic”. The inhibition [6] was “Active”, the inhibition [7] was “Active” and the inhibition [8] was “Active”. For the same molecule, the inhibition [9] was “Active”, the inhibition [10] was “inactive” and the inhibition (Sonic hedgehog protein [11]) was “Active”. The inhibition (Sonic hedgehog protein [12]) was “Active”, the Activity (Sonic hedgehog protein [13]) was “inactive” and the Activity (Sonic hedgehog protein [14]) was “inactive”. For the same molecule, the Activity (Sonic hedgehog protein [15]) was “inactive”, the Activity (Sonic hedgehog protein [16]) was “inactive” and the inhibition (Sonic hedgehog protein [17]) was “Active”. For the same molecule, the inhibition (Sonic hedgehog protein [18]) was “Active”, the inhibition [19] was “inactive” and the Activity [20] was “inactive”.
